*1 amine or outer side, *2 acyl side, *3 side chain or, on linkers, in order; H or OH if unused. Where a SMILES comes first, the peptide text is derived from it. Bridges are numbered along the chain shown (N, C = ends). X1 = CC(C)(CC(=O)[*:1])S[*:2]
Key:
[1] = test system: Rattus norvegicus; assay: Vasopressor activity in iv dosed phenoxybenzamine treated rat; type: functional
In short: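 Rats pretreated with phenoxybenzamine, under urethane anesthesia, analogue given intravenously; vasopressor (blood pressure) response measured, antagonism expressed as pA2 by Schild method, pA2 calculated per assay group and reported as mean ± SE with number of assays.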

[2] = test system: Rattus norvegicus; assay: Antidiuretic activity in iv dosed rat; type: functional, Urine
In short: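 Rats under ethanol anesthesia, analogue given intravenously; antidiuretic response measured by previously described method.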

[3] = test system: Rattus norvegicus; assay: Antivasopressor activity in iv dosed phenoxybenzamine treated rat assessed as inhibition of arginine-vasopressin-induced effect; type: functional, organism-based; details: read-out: pA2 (converted)
In short: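 Rats pretreated with phenoxybenzamine and anaesthetised with urethane; pressor response to arginine-vasopressin recorded with and without intravenous analogue. pA2 derived by the Schild method, one pA2 calculated per assay group, reported as mean ± SE across groups, number of assays stated.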

Compound | Activity [1] | Activity [2] | Kb [3]
COc1ccc(C[C@@H]2NC(=O)[C@@H](N)CSSC[C@@H](C(=O)N3CCC[C@H]3C(=O)N[C@@H](CCCNC(=N)N)C(=O)NCC(N)=O)NC(=O)[C@H](CC(N)=O)NC(=O)[C@H](CCC(N)=O)NC(=O)[C@H](Cc3ccccc3)NC2=O)cc1 | 9.7 U/mg | 386 U/mg | –
COc1ccc(C[C@@H]2NC(=O)[C@@H](N)CSSC[C@@H](C(=O)N3CCC[C@H]3C(=O)N[C@@H](CCCCN)C(=O)NCC(N)=O)NC(=O)[C@H](CC(N)=O)NC(=O)[C@H](CCC(N)=O)NC(=O)[C@H](Cc3ccccc3)NC2=O)cc1 | 2.4 U/mg | 79 U/mg | –
CC[C@H](C)[C@@H]1NC(=O)[C@H](Cc2ccc(OC)cc2)NC(=O)[C@@H](N)CSSC[C@@H](C(=O)N2CCC[C@H]2C(=O)N[C@@H](CC(C)C)C(=O)NCC(N)=O)NC(=O)[C@H](CC(N)=O)NC(=O)[C@H](CCC(N)=O)NC1=O | – | 0.01 U/mg | –
COc1ccc(C[C@@H]2NC(=O)CC(C)(C)SSC[C@@H](C(=O)N3CCC[C@H]3C(=O)N[C@@H](CCCN=C(N)N)C(=O)NCC(N)=O)NC(=O)[C@H](CC(N)=O)NC(=O)[C@H](CCC(N)=O)NC(=O)[C@H](Cc3ccccc3)NC2=O)cc1 (Y(Me)FQNCPRG-NH2; linker N-5 via X1) | – | 3.5 U/mg | 11 nM
CC1(C)CC(=O)N[C@@H](Cc2ccc(O)cc2)C(=O)N[C@@H](Cc2ccccc2)C(=O)N[C@@H](CCC(N)=O)C(=O)N[C@@H](CC(N)=O)C(=O)N[C@H](C(=O)N2CCC[C@H]2C(=O)N[C@@H](CCCNC(=N)N)C(=O)NCC(N)=O)CSS1 (YFQNCPRG-NH2; linker N-5 via X1) | – | 42 U/mg | –
CC[C@H](C)[C@@H]1NC(=O)[C@H](Cc2ccc(O)cc2)NC(=O)CCSSC[C@@H](C(=O)N2CCC[C@H]2C(=O)N[C@@H](CC(C)C)C(=O)NCC(N)=O)NC(=O)[C@H](CC(N)=O)NC(=O)[C@H](CCC(N)=O)NC1=O [DEMOXYTOCIN] | 1.44 U/mg | 19 U/mg | –
N=C(N)NCCC[C@@H](NC(=O)[C@@H]1CCCN1C(=O)[C@@H]1CSSCCC(=O)N[C@@H](Cc2ccc(O)cc2)C(=O)N[C@@H](Cc2ccccc2)C(=O)N[C@@H](CCC(N)=O)C(=O)N[C@@H](CC(N)=O)C(=O)N1)C(=O)NCC(N)=O [DESMOPRESSIN] | 346 U/mg | – | –
NCCCC[C@H](NC(=O)[C@@H]1CCCN1C(=O)[C@@H]1CSSC[C@H](N)C(=O)N[C@@H](Cc2ccc(O)cc2)C(=O)N[C@@H](Cc2ccccc2)C(=O)N[C@@H](CCC(N)=O)C(=O)N[C@@H](CC(N)=O)C(=O)N1)C(=O)NCC(N)=O [LYPRESSIN] | 285 U/mg | 212 U/mg | –
CC[C@H](C)[C@@H]1NC(=O)[C@H](Cc2ccc(O)cc2)NC(=O)[C@@H](N)CSSC[C@@H](C(=O)N2CCC[C@H]2C(=O)N[C@@H](CC(C)C)C(=O)NCC(N)=O)NC(=O)[C@H](CC(N)=O)NC(=O)[C@H](CCC(N)=O)NC1=O [OXYTOCIN] | – | 4 U/mg | –
N=C(N)NCCC[C@H](NC(=O)[C@@H]1CCCN1C(=O)[C@@H]1CSSC[C@H](N)C(=O)N[C@@H](Cc2ccc(O)cc2)C(=O)N[C@@H](Cc2ccccc2)C(=O)N[C@@H](CCC(N)=O)C(=O)N[C@@H](CC(N)=O)C(=O)N1)C(=O)NCC(N)=O [VASOPRESSIN] | – | 323 U/mg | –

Source: ChEMBL document CHEMBL3272107, “Design of potent antagonists of the vasopressor response to arginine-vasopressin” (J Med Chem, 1978)
